Assay results collected from several papers.
Compare with care: the assays were run in different laboratories.

CC1=C2C[C@H]3[C@@H](CC[C@@H]4C[C@H](NS(C)(=O)=O)CC[C@@]43C)[C@@H]2CC[C@@]2(C1)O[C@@H]1C[C@H](C)CN[C@H]1[C@H]2C  IC50 (MB002; cell growth or viability; 7 days): > 10000 nM
O=c1c2ccccc2nc(/C=C/c2ccco2)n1-c1cccc(O)c1  MIC (Enterococcus faecium; microbial growth; broth dilution; NCTC7171): > 128 µg/mL
Cc1ccc(-c2nc3ccc(C)cn3c2CC(=O)N(C)C)cc1  MIC (Mycobacteroides chelonae; microbial growth; 72 h): > 50 µM
COc1cc(C(=O)NC2CCN(C)CC2)c(F)cc1Nc1ncc2c(n1)N(C1CCCC1)CC(F)(F)C(=O)N2C  IC50 (MB002; cell growth or viability; 7 days): 13.6 nM
N.N.[Cl][Pt][Cl]  IC50 (CCD 19Lu; cell growth or viability; 48 h): 84400 nM
COc1ccc(/C=C/c2nc3ccccc3c(=O)n2-c2cccc(O)c2)cc1  MIC (Enterococcus faecium; microbial growth; broth dilution; NCTC7171): 64 µg/mL
COC(=O)c1cc(-c2cccc(NC(=O)Nc3cccc(F)c3)c2)on1  MIC (Mycobacteroides chelonae; microbial growth; broth dilution; ATCC35752; 48 h): > 64 µg/mL
COc1cc(OC)c(C=C2C(O)=Nc3ccccc32)c(OC)c1  IC50 (MB002; cell growth or viability; 7 days): 58.5 nM
O=C(O)c1ccc(/C=C/c2nc3ccccc3c(=O)n2-c2cccc(O)c2)cc1  MIC (Enterococcus faecium; microbial growth; broth dilution; NCTC7171): 64 µg/mL
CCCCCCNC(=S)Nc1cccc(-c2cc(C(=O)OC)no2)c1  MIC (Mycobacteroides chelonae; microbial growth; broth dilution; ATCC35752; 48 h): > 64 µg/mL
O=c1c2ccccc2nc(/C=C/c2ccc([N+](=O)[O-])cc2)n1-c1ccccc1O  MIC (Enterococcus faecium; microbial growth; broth dilution; NCTC7171): > 128 µg/mL
COC(=O)c1cc(-c2cccc(NC(=O)Nc3cccc(C#N)c3)c2)on1  MIC (Mycobacteroides chelonae; microbial growth; broth dilution; ATCC35752; 48 h): > 64 µg/mL
